The source of these data is ChEMBL document CHEMBL4196022, “Alkynyl-containing phenylthiazoles: Systemically active antibacterial agents effective against methicillin-resistant Staphylococcus aureus (MRSA)” (Eur J Med Chem, 2018).

Converted amounts (≈) assume the structure as drawn. The source made the active and inactive calls.

Data set [1] has as its system Staphylococcus aureus. Put plainly: Potency index, ratio of vancomycin MIC to compound MIC for antibacterial activity against vancomycin-resistant Staphylococcus aureus VRS10. In kind it is functional.
The test system of a further data set is Rattus norvegicus. Put plainly: AUC in Sprague-Dawley rat at 2 uM administered as single iv bolus dose by LC-MS/MS analysis. In kind it is ADME, organism-based. Conditions: in vivo. The method, boiled down:
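Male naïve Sprague-Dawley rats (three animals) received an IV bolus of a 2 μM solution. EDTA-K2 blood was sampled over 12 h post dose. Plasma was protein-precipitated with acetonitrile and quantified by LC/MS/MS. Parameters came from two-compartmental pharmacokinetic analysis.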

Data set [2] has as its system Staphylococcus aureus. Put plainly: Antibacterial activity against methicillin-resistant Staphylococcus aureus USA300 after 20 hrs by broth microdilution assay. Type of data set: functional. Conditions: USA300, 20 h. The procedure, abridged:
(§1)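 Broth microdilution per CLSI in cation-adjusted Mueller Hinton broth. Compounds serially diluted, in triplicate. Incubation at 37 °C for at least 20 hours. MIC taken as the lowest concentration with no visible bacterial growth.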
(In general: Broth dilution looks for growth in wells or tubes with falling amounts of substance.)

The test system of data set [3] is Staphylococcus aureus. The data set can be described thus: Bactericidal activity against methicillin-resistant Staphylococcus aureus NRS123 (USA400) at 4 times MIC after 24 hrs by time kill assay. In kind it is functional, organism-based.
The test system of data set [4] is Staphylococcus aureus. Put plainly: Inhibition of UPPS/UPPP in vancomycin-resistant Staphylococcus aureus VRS10 assessed as potentiation of vancomycin-induced antibacterial activity by measuring fold reduction in vancomycin MIC at 0.5 times MIC preincubated for 30 mins followed by vancomycin addition measured after 20 to 22 hrs by broth microdilution assay relative to control. The procedure, abridged:
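VRS10 suspension pre-exposed to compound at ½ × MIC for 30 min at room temperature. […] Incubation at 37 °C for 20–22 h before the MIC was read; untreated bacteria served as control.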

Data set [5] relates to Mus musculus. Put plainly: Induction of inflammation in Balb/c mouse infected with methicillin-resistant Staphylococcus aureus USA300 assessed as redness around wounded skin area at 2% administered topically twice daily for 5 consecutive days measured 12 hrs post last dose relative to control. In kind it is organism-based. Conditions: in vivo, topical_or_ocular. The procedure, abridged: (§2)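 Female Balb/c mice, 8 weeks old, n=5 per group. Intradermal injection of 40 μL of 1.32×10^9 CFU/mL USA300; a wound formed by ~66 h. Treated topically with a 2% suspension in petroleum jelly twice daily for 5 days; the vehicle group served as control. Wounds excised 12 h after the last dose, homogenized in PBS and plated on mannitol salt agar; sites also observed for redness and swelling.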

The target of data set [6] is T1, Ditrans,polycis-undecaprenyl-diphosphate synthase ((2E,6E)-farnesyl-diphosphate specific) (Escherichia coli (strain K12), UniProt P60472).
T1 sequence (P60472 whole entry): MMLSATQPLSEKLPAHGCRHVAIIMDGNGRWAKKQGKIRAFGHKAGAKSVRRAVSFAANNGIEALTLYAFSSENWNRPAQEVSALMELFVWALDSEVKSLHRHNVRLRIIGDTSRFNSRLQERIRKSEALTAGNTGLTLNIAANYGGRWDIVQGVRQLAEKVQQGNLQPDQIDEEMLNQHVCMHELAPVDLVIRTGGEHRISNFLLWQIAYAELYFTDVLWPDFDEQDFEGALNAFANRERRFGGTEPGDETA
Put plainly: Inhibition of Escherichia coli UPPS using IPP and FPP as substrate preincubated for 30 mins followed by substrate addition measured after 20 mins by malachite green phosphate assay.

The subject of data set [7] is Staphylococcus aureus. The data set can be described thus: Ratio of MBC to MIC for methicillin-resistant Staphylococcus aureus NRS119. Type of data set: functional. The procedure, abridged:
(§3)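 MBC/MIC ratio. […] MBC by plating no-growth wells onto tryptic soy agar at 37 °C for at least 18 h; taken as the concentration giving 99.9% growth inhibition.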

Data set [8] concerns Staphylococcus aureus. The data set can be described thus: Antibacterial activity against methicillin-resistant Staphylococcus aureus USA300 in Balb/c mouse skin infection model assessed as reduction in bacterial burden in wounded skin area at 2% administered topically twice daily for 5 consecutive days measured 12 hrs post last dose relative to control. In kind it is functional. Details: scale not given: the % may be the effect or the level left. The procedure, abridged: as §2

Data set [9] is described as follows: Efflux ratio of apparent permeability in human Caco2 cells at 10 uM after 60 mins by LC-MS/MS analysis. The settings on record: caco-2, 1 h. In kind it is ADME, cell-based. The method, boiled down:
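Caco-2 monolayers were seeded at 1 × 10^5 cells/cm2 and differentiated for three weeks. Test article was at 10 μM (1% DMSO) in HBSS-MES pH 6.5 or HBSS-HEPES pH 7.4 and added to the donor side. Incubation ran 60 min (A→B) or 40 min (B→A), and receiver buffer was analysed by LC/MS/MS. Lucifer yellow and fluorescein checked monolayer integrity. Efflux ratio = Papp(B→A)/Papp(A→B).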

Data set [10] concerns Staphylococcus aureus. The data set can be described thus: Antibacterial activity against vancomycin-resistant Staphylococcus aureus VRS10 after 20 hrs by broth microdilution assay. Type of data set: functional. Conditions: VRS10, 20 h. The method, boiled down: as §1
Data set [11] has as its system Staphylococcus aureus. The data set can be described thus: Potency index, ratio of vancomycin MIC to compound MIC for antibacterial activity against vancomycin-resistant Staphylococcus aureus VRS12. In kind it is functional.
Data set [12] can be described thus: Apparent permeability from basolateral to apical side in human Caco2 cells at 10 uM after 60 mins by LC-MS/MS analysis. In kind it is ADME, cell-based. The settings on record: caco-2, 1 h.
Data set [13] concerns Mus musculus. Put plainly: Toxicity in wounded skin area of Balb/c mouse infected with methicillin-resistant Staphylococcus aureus USA300 at 2% administered topically twice daily for 5 consecutive days measured 12 hrs post last dose. Type of data set: organism-based. The settings on record: in vivo, topical_or_ocular. The method, boiled down: as §2
The nature of data set [14]: Induction of proton motive force collapse in Escherichia coli inverted membrane vesicle in presence of succinate/O2-driven PMF generation system by ACMA-based fluorescence assay. Type of data set: functional, cell membranes. The procedure, abridged:
(§4)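 E. coli inverted membrane vesicles had proton motive force generated either by ATP or by succinate/O2. PMF collapse was followed as a dose response to give EC50, with CCCP as the reference uncoupler.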

In data set [15] the test system is Staphylococcus aureus. The data set can be described thus: Bactericidal activity against methicillin resistant vancomycin-resistant Staphylococcus aureus VRS12 up to 18 hrs by broth microdilution assay. The settings on record: VRS12, 18 h, read-out: MBC99.9. In kind it is functional. The method, boiled down: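 MBC set up from the MIC plates. Aliquots from wells with no growth spotted onto tryptic soy agar and incubated at 37 °C for at least 18 hours. MBC taken as the lowest concentration giving 99.9% inhibition of bacterial growth.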

The subject of data set [16] is Staphylococcus aureus. Put plainly: Ratio of MBC to MIC for vancomycin-resistant Staphylococcus aureus VRS11a. In kind it is functional. The method, boiled down:
as §3

The nature of data set [17]: Induction of proton motive force collapse in Escherichia coli inverted membrane vesicle in presence of ATP-driven PMF generation system by ACMA-based fluorescence assay. In kind it is functional, cell membranes. The procedure, abridged: as §4
For data set [18], the system named is Staphylococcus aureus. Put plainly: Ratio of MBC to MIC for vancomycin-resistant Staphylococcus aureus VRS10. Type of data set: functional. The procedure, abridged: as §3
In data set [19] the target is T2, Undecaprenyl-diphosphatase (Escherichia coli (strain K12), UniProt P60932).
T2 sequence (P60932 whole entry): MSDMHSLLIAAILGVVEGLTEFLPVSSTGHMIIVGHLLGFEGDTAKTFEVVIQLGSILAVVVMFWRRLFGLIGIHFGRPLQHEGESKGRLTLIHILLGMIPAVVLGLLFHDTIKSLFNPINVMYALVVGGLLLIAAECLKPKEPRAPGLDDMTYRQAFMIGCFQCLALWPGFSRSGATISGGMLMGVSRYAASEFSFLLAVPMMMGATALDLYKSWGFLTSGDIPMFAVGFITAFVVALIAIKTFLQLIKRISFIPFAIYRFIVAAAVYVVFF
The data set can be described thus: Inhibition of Escherichia coli UPPP expressed in Escherichia coli C41(DE3) using FPP as substrate preincubated for 15 mins followed by substrate addition measured after 20 mins by malachite green assay.

Data set [20] deals with Staphylococcus aureus. The data set can be described thus: Ratio of MBC to MIC for methicillin-resistant Staphylococcus aureus NRS123 (USA400). In kind it is functional. The method, boiled down:
as §3

Data set [21] deals with Staphylococcus aureus. The data set can be described thus: Bactericidal activity against methicillin-resistant Staphylococcus aureus NRS107 up to 18 hrs by broth microdilution assay. In kind it is functional. Conditions: NRS107, 18 h, read-out: MBC99.9.

Regarding `C/C(=N\NC(=N)N)c1sc(-c2ccc(C#CC3CC3)cc2)nc1C`, the Ratio in the data set with Staphylococcus aureus [1] is over 100; in the data set on Staphylococcus aureus [7], “<=3”; in data set [9] it was 69; in the data set on Staphylococcus aureus [11], 8; in the data set with Staphylococcus aureus [16] it was “<=3”; in the data set with Staphylococcus aureus [18] it was “<=3”. In the data set on Staphylococcus aureus [20], the Ratio entry was “<=3”. This compound had an AUC in the data set with Rattus norvegicus of 0.69 µg·h/mL. Moreover, the MIC against Staphylococcus aureus [2] and in the data set on Staphylococcus aureus [10] was 2 mg/L (≈ 5.93 µM) each time. Further, the result in the data set with Staphylococcus aureus [3] was Active. In the data set on Staphylococcus aureus [4], the fold change (FC) came out at 512. In addition, the Activity entry in the data set on Mus musculus [5] is on record as “Non-Toxic”; with Staphylococcus aureus [8], 73%; in the data set on Mus musculus [13], “Non-Toxic”. Further, the IC50 in data set [6] was determined as 38 µM; in data set [19], 8.1 µM. The Papp in [12] was 3.5 nm/s. The figures for the EC50 in data set [14] and in data set [17] were 28 µM and 24 µM, respectively. The MBC with Staphylococcus aureus [15] and with Staphylococcus aureus [21] was 2 mg/L (≈ 5.93 µM) throughout.

What is called AUC is concentration integrated over time. One may read the MIC as the smallest concentration in the dilution series that meets the test's criterion for growth inhibition. The term IC50 denotes the concentration that gives 50% inhibition. Usually Papp stands for a coefficient for how fast a substance crosses the barrier. As a reminder, the EC50 is the concentration needed to bring the measured effect to its halfway point.
